Laboratory results as given in ChEMBL document CHEMBL4665631, “Synthesis and biological evaluation of paclitaxel and vorinostat co-prodrugs for overcoming drug resistance in cancer therapy in vitro” (Bioorg Med Chem, 2019).
The source made the active and inactive calls. The rule behind the calls is not given here.

Assays:
[1] = Stability in PBS at pH 6 assessed as compound remaining after 24 hrs by HPLC analysis; type: physicochemical; settings: read-out: Stabilty
In short: (§1)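 Co-prodrug stock diluted in 10 mM PBS at pH 7.4 or 6.0 and held at 37 °C. Sampled at 0.5, 1, 2, 3, 4, 6, 12 and 24 h. Intact co-prodrug, released PTX and released SAHA resolved by RP-HPLC. Amounts taken from external-standard concentration curves.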

HCT-116 = assay: Cytotoxicity against human HCT-116 cells after 72 hrs by SRB assay; type: functional, cell-based; settings: HCT-116, 72 h
[2] = Drug degradation in PBS assessed as SAHA release at pH 7.4 after 48 hrs by HPLC analysis; settings: buffer, pH 7.4, 48 h
[3] = molecular target: T1, Histone deacetylase (Homo sapiens) (UniProt Q13547+O15379+Q9UBN7+Q92769+Q9UQL6+Q8WUI4+Q9BY41+Q96DB2+P56524+Q9UKV0+Q969S8); assay: Inhibition of HDAC in human HCT-116 cells assessed as increase in tubulin acetylation measured after 10 to 24 hrs by Western blot analysis; type: cell-based; settings: time hrs 10-24
In short: (§2)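 Cells in logarithmic phase seeded in 6-well plates and cultured overnight. Compound exposure at 37 °C for 10 h and 24 h, with untreated cells as control. Cells lysed in RIPA buffer and lysates boiled. Proteins separated by SDS-PAGE and semidry-transferred to nitrocellulose. Membranes probed with primary antibody overnight at 4 °C, then HRP-conjugated secondary antibody for 1 h at room temperature. Detection by chemiluminescence imaging.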

[4] = Half life in mouse plasma by HPLC analysis; type: ADME, cell-free
In short: (§3)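 Co-prodrug diluted into human or mouse plasma and incubated at 37 °C. Sampled at 0.5, 1, 2, 3, 4, 5 and 6 h. Each aliquot quenched with an equal volume of cold acetonitrile and centrifuged. Supernatant analysed by RP-HPLC, with compounds quantified against an external-standard concentration–area curve.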

NCI/ADR-RES = assay: Cytotoxicity against human MCF7/ADR cells after 72 hrs by SRB assay; type: functional, cell-based
[5] = molecular target: T1, Histone deacetylase (Homo sapiens); assay: Inhibition of HDAC in human MCF7 cells assessed as increase in tubulin acetylation measured after 10 to 24 hrs by Western blot analysis; type: cell-based; settings: time hrs 10-24; in short: as §2
[6] = Retention time of the compound by HPLC method; type: physicochemical
In short: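 Reversed-phase HPLC with a gradient of acetonitrile and water, both containing 0.1% formic acid, at 1 mL/min. Gradient ran 5% to 95% acetonitrile over 0–15 min, then held at 95% from 15 to 25 min. Injection volume 50 µL.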

[7] = Drug degradation in PBS assessed as PTX release at pH 7.4 after 48 hrs by HPLC analysis; settings: buffer, pH 7.4, 48 h
[8] = Half life of compound in PBS buffer at pH 7.4 by HPLC analysis; type: physicochemical; in short: as §1
MCF7 = assay: Cytotoxicity against human MCF7 cells after 72 hrs by SRB assay; type: functional, cell-based; settings: MCF7, 72 h
[9] = Half life in human plasma by HPLC analysis; type: ADME, cell-free; in short: as §3
[10] = molecular target: T1, Histone deacetylase (Homo sapiens); assay: Inhibition of HDAC in human MCF7/ADR cells assessed as increase in tubulin acetylation measured after 10 to 24 hrs by Western blot analysis; type: cell-based; settings: NCI/ADR-RES, time hrs 10-24; in short: as §2

| Structure (SMILES) | remaining at 24 h [1] | Drug degradation [2] | inhibition [3] | half-life [4] | inhibition [5] | Retention_time [6] | Drug degradation [7] | half-life [8] | half-life [9] | inhibition [10] | IC50 (HCT-116) | IC50 (NCI/ADR-RES) | IC50 (MCF7) |
| --- | --- | --- | --- | --- | --- | --- | --- | --- | --- | --- | --- | --- | --- |
| CC(=O)O[C@H]1C(=O)[C@@]2(C)[C@H]([C@H](OC(=O)c3ccccc3)[C@]3(O)C[C@H](OC(=O)[C@H](O)[C@@H](NC(=O)c4ccccc4)c4ccccc4)C(C)=C1C3(C)C)[C@]1(OC(C)=O)CO[C@@H]1C[C@@H]2O [PACLITAXEL] |  |  | Active |  | Active | 13.81 min |  |  |  | Active |  | > 10000 nM | < 1.5 nM |
| O=C(CCCCCCC(=O)Nc1ccccc1)NO [VORINOSTAT] |  |  |  |  |  | 8.42 min |  |  |  |  |  |  |  |
| CC(=O)O[C@H]1C(=O)[C@@]2(C)[C@H]([C@H](OC(=O)c3ccccc3)[C@]3(O)C[C@H](OC(=O)[C@H](OC(=O)CCC(=O)O)[C@@H](NC(=O)c4ccccc4)c4ccccc4)C(C)=C1C3(C)C)[C@]1(OC(C)=O)CO[C@@H]1C[C@@H]2O |  |  |  |  |  | 13.63 min |  |  |  |  |  |  |  |

The next lines start with results.

| remaining at 24 h [1] | Drug degradation [2] | inhibition [3] | half-life [4] | inhibition [5] | Retention_time [6] | Drug degradation [7] | half-life [8] | half-life [9] | inhibition [10] | Structure (SMILES) | IC50 (HCT-116) | IC50 (NCI/ADR-RES) | IC50 (MCF7) |
| --- | --- | --- | --- | --- | --- | --- | --- | --- | --- | --- | --- | --- | --- |
| > 85% | 56.8% | Active | 30 min | Active | 14.62 min | 50.3% | 120 min | 30 min | Active | CC(=O)O[C@H]1C(=O)[C@@]2(C)[C@H]([C@H](OC(=O)c3ccccc3)[C@]3(O)C[C@H](OC(=O)[C@H](OC(=O)CNC(=O)ONC(=O)CCCCCCC(=O)Nc4ccccc4)[C@@H](NC(=O)c4ccccc4)c4ccccc4)C(C)=C1C3(C)C)[C@]1(OC(C)=O)CO[C@@H]1C[C@@H]2O | 9.55 nM | 1380 nM | 1.5 nM |
| > 85% |  |  | 30 min |  | 15.06 min |  |  | 30 min |  | CC(=O)O[C@H]1C(=O)[C@@]2(C)[C@H]([C@H](OC(=O)c3ccccc3)[C@]3(O)C[C@H](OC(=O)[C@H](OC(=O)CCC(=O)ONC(=O)CCCCCCC(=O)Nc4ccccc4)[C@@H](NC(=O)c4ccccc4)c4ccccc4)C(C)=C1C3(C)C)[C@]1(OC(C)=O)CO[C@@H]1C[C@@H]2O | 144 nM | 4020 nM | 62.4 nM |
